From PubChem
Yeast lifespan up: extends the lifespan of yeast | S. cerevisiae growth with nicotinamide, OD615; deaD strain in restrictive glucose medium | inhibition of the nicotinamide effect, % at 10 µM | actives 0.68% (n = 130,000) | AID 775;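 active = inhibition above a set limit, placed 3 SD over the median of all compounds, cut at about 26% in these data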;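 also: 0% = nicotinamide-treated wells and 100% = cells grown without nicotinamide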
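Measured by: optical density (absorbance) at 615 nm; System: modified budding yeast, DeaD strain; Medium: restrictive CSMM-D dextrose medium; Timing: 4 h preincubation then 48 h treatment at 30 °C.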
S1P3 antagonist: antagonists of human S1P3 receptor; actives 0.27% (n = 170,000); AID 485; inhibition, % at 4.98 µM; CHO S1P3 NFAT-BLA reporter, FRET fluorescence, antagonist mode; Q99500;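 active = inhibition above the plate cutoff, the mean inhibition of test wells on that plate plus 3 SD, cut at about 28% in these data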;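 also: cells challenged with S1P at its EC80 of 0.8 µM; blue over green emission ratio from cleaved BLA substrate after 4 h stimulation; 0% = S1P-stimulated wells and 100% = unstimulated DMSO-only wells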
Target sequence (Q99500 whole entry, looked up): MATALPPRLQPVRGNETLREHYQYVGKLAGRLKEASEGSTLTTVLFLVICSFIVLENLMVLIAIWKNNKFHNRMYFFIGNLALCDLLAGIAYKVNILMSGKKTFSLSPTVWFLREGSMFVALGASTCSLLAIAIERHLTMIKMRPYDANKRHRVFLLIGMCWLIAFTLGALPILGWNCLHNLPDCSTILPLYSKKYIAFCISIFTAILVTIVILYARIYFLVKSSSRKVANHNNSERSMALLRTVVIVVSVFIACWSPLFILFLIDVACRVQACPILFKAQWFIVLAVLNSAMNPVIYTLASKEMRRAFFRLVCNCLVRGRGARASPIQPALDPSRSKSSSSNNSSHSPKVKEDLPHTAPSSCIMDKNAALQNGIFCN
Yeast growth inh: chemicals that inhibit yeast BB579 growth in restrictive medium (lifespan-shortening candidates); S. cerevisiae BB579 growth, OD615, 48 h; inhibition, % at 10 µM; actives 0.51% (n = 140,000); AID 804;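 active = inhibition above a set limit, 3 SD over the mean compound inhibition, cut at about 44% in these data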
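System: DeaD yeast strain BB579; buffer or medium: CSMM-D dextrose restrictive medium; technique: OD at 615 nm; schedule: 4 h cell preincubation, 48 h compound exposure, 30 °C humidified; doses: single 10 µM dose; controls: amphotericin B 10 µg/mL, positive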
Active calls of the source: *; · = no result given. In the library only some 0.98% were active in any assay of this set; here they are far more common.

SMILES | Yeast lifespan up | S1P3 antagonist | Yeast growth inh
CCO[C@@H]1OC(C(=O)O)=C[C@H](c2coc3ccccc3c2=O)[C@H]1CCCO | · | -10 | ·
CC(C)CCNC(=O)C(c1ccc(O)cc1)N(C(=O)C1COc2ccccc2O1)c1cccc(O)c1 (stereo unspecified) | · | -9 | ·
N=c1oc2ccc3ccccc3c2cc1-c1nnc2n1CCCCC2 | -14 | -11 | -27
O=S1(=O)N=C(N(CCO)/N=C/c2ccccc2)c2ccccc21 | · | 0 | ·
CCOC(=S)SCC(=O)N1CCc2ccccc2C1C1C(=O)CC(C)(C)CC1=O (stereo unspecified) | 37* | 2 | -28
CCCC(=O)Nc1ccccc1-c1nnc(SC)[nH]c1=O | -8 | -27 | 15
O=C(O)/C=C\C(=O)Nc1ccc(N2CCN(c3ccc(Cl)c(Cl)c3)CC2)cc1 | · | -12 | ·
CC1CCc2c(sc3nc(SCC(=O)NCc4ccco4)nc(N)c23)C1 (stereo unspecified) | -12 | 92* | -43
O=c1c2cc(NC(=S)N3CCC(N4CCCCC4)CC3)ccc2nc2n1CCCCC2 | · | -13 | ·
Cc1cccc(C(=O)Oc2csc(=S)n2C(=O)c2cccc(C)c2)c1 | · | · | 44*
Cc1cc(C)nc(SCc2cc(=O)c(OC(=O)c3cc([N+](=O)[O-])ccc3Cl)co2)n1 | 19 | 5 | -39
O=C1NC(c2cc(Cl)cc([N+](=O)[O-])c2O)Nc2ccccc21 (stereo unspecified) | · | 5 | ·
Clc1ccc(-c2nnc3n2CCCS3)cc1 | -15 | · | -8
CCCSc1cc(NCCOC(=O)CCC)c([N+](=O)[O-])c2nonc12 | 28* | 0 | 2
Cc1ccccc1-n1nc(C)c(N=O)c1N | · | 5 | ·
O=C(/C=C/Sc1ccccc1)c1ccc(Cl)cc1 | 28* | · | -58
O=C(O)c1ccccc1-c1nc2ccccc2[nH]1 | · | 8 | ·
O=S(=O)(Nc1nc2ccccc2[nH]1)c1ccccc1 | 1 | -34 | -22
CN(C(=O)N1CCN(S(=O)(=O)c2ccccc2)CC1)c1ccccc1 | · | -5 | ·
O=c1[nH]c(/C=C/c2ccc(OC(F)F)cc2)nc2c1cnn2-c1ccccc1 | · | -1 | ·
CCN(CC)C(=O)CSc1nc2c(sc(=S)n2-c2ccccc2)c(=O)[nH]1 | · | -28 | ·
C=CCn1c(NS(=O)(=O)c2ccccc2)c(S(=O)(=O)c2ccc(C)cc2)c2nc3ccccc3nc21 | 14 | 4 | -19
CN(c1ccccc1)c1ccc(/C=C/[N+](=O)[O-])cc1 | -11 | -17 | 100*
Oc1c(I)cc(I)c2cccnc12 | -4 | -4 | 83*
O=S1(=O)C=C(Sc2nnc(-c3ccccc3)o2)c2ccccc21 | 43* | 14 | 36
SMILES | Yeast lifespan up | S1P3 antagonist | Yeast growth inh
COc1ccc([C@@H]2[C@@H](C(=O)C(C)(C)C)N3N=Cc4ccccc4[C@@H]3C23C(=O)OC(C)(C)OC3=O)cc1OC | 23 | 8 | -3
CC(C)OC(=O)c1nnn(-c2nonc2N)c1CN1CCc2ccccc2C1 | 26 | -7 | -63
CC1CCc2c(sc3nc(C4CC4)nc(SCC(=O)NCc4ccco4)c23)C1 (stereo unspecified) | · | 18 | ·
CCCCCSc1nc(O)cc(=O)[nH]1 | 58* | · | -19
Oc1cccc2ccc(/C=C/c3cccs3)nc12 | -18 | · | 59*
O=C(N/N=C/c1cn(Cc2ccccc2)c2ccccc12)c1ccncc1 | · | -11 | ·
COC(=O)C1CCN(C(=O)COc2cc3sc(C)nc3c3sccc23)CC1 | -16 | 55* | -68
COC(=O)NCC(c1cccnc1)N1CCN(c2ccccc2OC)CC1 (stereo unspecified) | -15 | -1 | -21
CNc1nc(OCC(F)(F)F)nc(N2CCOCC2)n1 | -9 | · | -36
COCCn1nnnc1C(C(C)C)N(Cc1cccnc1)Cc1ccccc1Cl (stereo unspecified) | 3 | -40 | -24
Cc1nc2ccccc2[nH]c1=O | · | -18 | ·
Cc1ccc(C2CC(=O)C(C=NCCN3CCN(CC(=O)Nc4cc(C)cc(C)c4)CC3)=C(O)C2)cc1 (stereo unspecified) | · | 10 | ·
Cc1ccc(S(=O)(=O)c2ccc(C)cc2)cc1 | 58* | · | -17
Cc1cccc2cc(CN(Cc3cccs3)Cc3nnnn3Cc3ccccc3)c(=O)[nH]c12 | -4 | -5 | 4
CCOc1ccccc1N1CCN(Cc2cccc(OC)c2O)CC1 | -6 | 3 | -41
Cc1ccc(-n2c(C)cc(C(=O)COC(=O)c3ccc[nH]c3=O)c2C)cc1 | -6 | 9 | 93*
C=CCNC(=O)c1ccccc1NC(=O)c1ccccc1N(C)S(C)(=O)=O | · | -4 | ·
CCc1nc2oc3cc(OC)ccc3c(=O)c2c(=O)n1Cc1ccco1 | 13 | 4 | -13
CCCN1C(=O)/C(=C/c2ccncc2)SC1=S | 54* | -7 | -48
Cc1ccc(NC(=S)N(CCC(C)C)C(C)c2ccncc2)c(Cl)c1 (stereo unspecified) | · | -4 | ·
O=[N+]([O-])/C(C(=C(Cl)Cl)N1CCOCC1)=C1\NCCO1 | · | -11 | ·
O=C(CN1CCN(c2ccccc2F)CC1)N1N=CCC1c1ccccc1 (stereo unspecified) | 8 | 9 | -16
O=C(Oc1ccccc1)n1c(=S)oc2ccccc21 | -12 | 4 | -10
CN1C(=O)C2(N=c3ccccc3=N2)c2ccccc21 | -35 | · | 57*
CC(=C/C(=O)O)/C=C/c1ccco1 | 28* | -11 | -24
SMILES | Yeast lifespan up | S1P3 antagonist | Yeast growth inh
O=S1(=O)C=C(Sc2nc3ccccc3s2)c2ccccc21 | 69* | 6 | -11
CC(=O)NC1=NN(C(C)=O)C(C)(CCS(=O)(=O)c2ccc(Br)cc2)S1 (stereo unspecified) | 3 | -24 | -34
CC1(C)OC(=O)C(=CNCC(=O)NCC(=O)O)C(=O)O1 | -9 | -22 | -28
CS/C(=N\S(=O)(=O)c1cccs1)Nc1ccc(Br)cc1F | 31* | 2 | -10
O=C1NCC2=C1C(c1ccc(Br)cc1)Nc1ccccc1N2 (stereo unspecified) | 92* | · | -48
O=C(NCc1ccccc1F)C1CCN(C(=O)NCc2ccccc2)CC1 | 1 | 68* | -67
O=C(C1c2ccccc2Oc2ccccc21)N1CCN(c2ccc(Cl)cc2)CC1 | -6 | · | -44
CC(C)n1c(=O)c2c(O)cc(=O)oc2c2ccccc21 | 63* | · | -8
CCCc1cc(=O)[nH]c(SCC(=O)c2[nH]c(C)c(C(=O)OCC)c2C)n1 | 1 | -12 | -15
O=C(O)c1ccc(NS(=O)(=O)c2cc(C(=O)O)ccc2Br)cc1 | 0 | -47 | -23
O=C(Cn1c(=O)oc2cc(S(=O)(=O)N3CCCCC3)ccc21)N1CCc2ccccc21 | -10 | · | -19
O=C(CC(=O)N/N=C/c1c(F)cccc1Cl)NCc1ccccc1 | · | 2 | ·
CCCN1C(=O)N(C)C(N(O)C(=O)NC)C1(C)C (stereo unspecified) | -11 | · | -37
O=C(O)Cc1ccc2sc(-c3ccccc3)nc2c1 | -9 | 4 | 49*
O=C(Cc1nc2ccccc2[nH]c1=O)c1ccccc1 | · | 10 | ·
COCCNC(=O)C(c1ccc(C)cc1)N(C(=O)CCC(=O)Nc1ccccn1)C1CCCC1 (stereo unspecified) | · | 3 | ·
O=C(c1cc2ccccc2o1)N1CCN(S(=O)(=O)/C=C/c2ccccc2)CC1 | · | 2 | ·
CCOC(=O)N=Nc1c(O)n(CC(=O)OC)c2ccccc12 | · | -12 | ·
